According to ChEMBL document CHEMBL1914453, “1,1-Diarylalkenes as anticancer agents: dual inhibitors of tubulin polymerization and phosphodiesterase 4” (Bioorg Med Chem, 2011):

Legend:
HCT-116 [1] = assay: Antitumor activity against human HCT116 cells xenografted in SCID mouse assessed as tumor growth inhibition at 20 mg/kg, ip once daily measured twice weekly relative to control; conditions: HCT-116, ip, 24 h, read-out: GI
Mus musculus = assay: Toxicity in SCID mouse xenografted with human HCT116 cells assessed as reduction in body weight at 20 mg/kg, ip once daily measured after day 19 relative to control; assay type: organism-based, HCT-116; parameters: dose 20 mg/kg, route intraperitoneal; scale not given: the % may be the effect or the level left; conditions: in vivo
Summary of the method: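 SCID mice carrying s.c. HCT-116 tumors were dosed ip at 20 mg/kg once daily in CMC-Tween vehicle (0.5% carboxymethylcellulose, 0.25% Tween 80) from day 8. Health was monitored daily and body weights were compared with the vehicle group.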

HCT-116 [2] = assay: Cytotoxicity against human HCT116 cells assessed as reduction of [3H]thymidine incorporation after 72 hrs by scintillation counting; assay type: functional, cell-based
Summary of the method: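 HCT-116 cells were seeded 24 h before compound and treated with serial dilutions in triplicate for 72 h at 37 °C. [³H]thymidine (1 µCi per well) was added for the last 6 h, and incorporation was read by scintillation counting. IC50 came from nonlinear sigmoidal regression (top 100%, bottom 0%, variable slope). Values are means of at least three independent determinations, with SEM from the individual IC50s.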

PBMC = assay: Inhibition of LPS-induced TNFalpha production in human PBMC preincubated 1 hr prior to LPS stimulation measured after 18 to 20 hrs by ELISA; assay type: functional, cell-based
Summary of the method: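 PBMC were isolated by Ficoll-Hypaque density centrifugation and plated at 2 × 10⁵ cells in triplicate. Compounds in DMSO (0.25% final) were added 1 h before stimulation with LPS from S. abortus equi at 1 ng/ml. After 18–20 h at 37 °C in 5% CO₂, supernatant TNF-α was measured by ELISA. IC50 values are means of at least three determinations.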

[3] = Inhibition of tubulin polymerization at 10 uM after 60 mins by spectrophotometry
[4] = Stability in human plasma assessed as half life by LC-MS/MS analysis; assay type: ADME, cell-free
Summary of the method: (§1)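 Analogs were incubated in human plasma at 37 °C and sampled at 0, 0.5, 1, 2, 3, 4, 6, 8 and 24 h. Samples were quenched in acetonitrile with 0.1% formic acid and internal standard, centrifuged, and analysed by LC–MS/MS in MRM mode on a C18 monolithic column with an aqueous acetonitrile/0.1% formic acid gradient. Percentage remaining was taken from analyte/IS peak-area ratios relative to time zero.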

Phosphodiesterase 4 = Phosphodiesterase 4 (Homo sapiens, UniProt P27815+Q08499+Q07343+Q08493); assay: Inhibition of human PDE4 expressed in U937 cells using [3H]cAMP as substrate after 30 mins; conditions: u-937
Summary of the method: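 PDE4 was purified from U937 human monocytic cells by gel filtration. Reactions ran in 50 mM Tris–HCl pH 7.5 with 5 mM MgCl₂, 1 µM cAMP and 10 nM [³H]-cAMP for 30 min at 30 °C. They were stopped by boiling, treated with snake venom (1 mg/ml) and separated on ion-exchange resin. Substrate consumption stayed below 15%. IC50 values are means of at least three determinations, with SEM.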

[5] = Solubility of the compound at pH 5 after 4 hrs by UV-Vis spectrophotometry; assay type: physicochemical; conditions: buffer
Summary of the method: (§2)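 A suspension of about 1 mg/mL (0.5 mL) in pH 5.0 or pH 7.4 buffer was stirred at 400 rpm for 4 h and then filtered. Concentration was determined by UV-vis plate reading (200–400 nm) against standard curves for each compound. Replicate measurements were made at pH 5.0.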

[6] = Inhibition of tubulin polymerization at 5 uM after 60 mins by spectrophotometry
[7] = Solubility of the compound at pH 7.4 after 4 hrs by UV-Vis spectrophotometry; assay type: physicochemical; conditions: buffer
Summary of the method: as §2

Plasma = assay: Stability in human plasma assessed as formation of (E/Z)-3-(3-Amino-4-methoxyphenyl)-3-(3-ethoxy-4- methoxyphenyl)acrylonitrile by LC-MS/MS analysis; assay type: ADME, cell-free
Summary of the method: as §1

HCT-116 [8] = assay: Antitumor activity against human HCT116 cells xenografted in SCID mouse assessed as tumor growth inhibition at 5 mg/kg, ip once every 4 days measured twice weekly relative to control; assay type: functional; conditions: HCT-116, ip, 96 h, route intraperitoneal, read-out: GI
Summary of the method: (§3)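 Female SCID mice, 6–8 weeks old, inoculated s.c. in the right hind leg with 2 × 10⁶ HCT-116 cells in sterile PBS. On day 8, mice with 75–125 mm³ tumors were randomized and dosed ip in CMC-Tween vehicle (0.5% carboxymethylcellulose, 0.25% Tween 80 in water). Tumors were measured twice weekly by caliper, volume W² × L / 2, and compared with vehicle.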

HCT-116 [9] = assay: Antitumor activity against human HCT116 cells xenografted in SCID mouse assessed as reduction in tumor volume at 20 mg/kg, ip qd measured twice weekly relative to control; assay type: functional; parameters: scale not given: the % may be the effect or the level left; conditions: route intraperitoneal
Summary of the method: as §3

[10] = Ratio of IC50 for human PDE4 expressed in U937 cells to IC50 for human HCT116 cells; parameters: species or system HCT-116

SMILES	inhibition [3]	half-life [4]	IC50 (Phosphodiesterase 4)	solubility at 4 h [5]	inhibition [6]	solubility at 4 h [7]	Stability (Plasma)	inhibition in vivo at 20 mg/kg (HCT-116 [1])	Activity (Mus musculus)	IC50 (HCT-116 [2])	IC50 (PBMC)	inhibition in vivo at 5 mg/kg (HCT-116 [8])	Activity (HCT-116 [9])	Ratio IC50 [10]
CCc1c2c(nc3ccc(OC(=O)N4CCC(N5CCCCC5)CC4)cc13)-c1cc3c(c(=O)n1C2)COC(=O)[C@]3(O)CC [IRINOTECAN]	–	–	–	–	–	–	–	–	–	–	–	85%	–	–
COc1cc(OC)cc(C(=C(C)C)c2ccc(OC)c(O)c2)c1	–	–	> 10000 nM	–	–	–	–	–	–	970 nM	7000 nM	–	–	10

More lines, main results first:

inhibition [3]	half-life [4]	IC50 (Phosphodiesterase 4)	solubility at 4 h [5]	inhibition [6]	solubility at 4 h [7]	Stability (Plasma)	SMILES	inhibition in vivo at 20 mg/kg (HCT-116 [1])	Activity (Mus musculus)	IC50 (HCT-116 [2])	IC50 (PBMC)	inhibition in vivo at 5 mg/kg (HCT-116 [8])	Activity (HCT-116 [9])	Ratio IC50 [10]
70%	56 h	400 nM	356 µg/mL	59%	205 µg/mL	Stable	CCOc1cc(C(=CC#N)c2ccc(OC)c(NC(=O)CN)c2)ccc1OC.Cl	64%	15%	93 nM	31 nM	–	–	–
–	27 h	150 nM	1040 µg/mL	–	405 µg/mL	Stable	CCOc1cc(C(=CC#N)c2ccc(OC)c(NC(=O)[C@H](C)N)c2)ccc1OC.Cl	–	–	40 nM	27 nM	–	–	–
59%	–	54 nM	–	48%	–	–	CCOc1cc(C(=CC#N)c2cc(OC)cc(OC)c2)ccc1OC	–	–	34 nM	43 nM	–	16%	–
76%	–	47 nM	< 3 µg/mL	65%	< 3 µg/mL	–	CCOc1cc(C(=CC#N)c2ccc(OC)c(N)c2)ccc1OC	–	–	19 nM	31 nM	–	–	–
